Compound activity (PubChem BioAssay)
mHtt clearance = compounds clearing mutant huntingtin protein | HeLa Exon1htt(103Q)mCFP, aggregate imaging; zero = plate's median compound well | inhibition, % at 1.5 µM | 47,000 compounds, 0.42% hits;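 active = inhibition of aggregate fluorescence above about 70%, also judged a hit by eye on the cell image, limit read from the data, passing the limit was not always enough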;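 note: cells exposed to compound for three days before fixation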
RORA act = RORA (human) activation; P35398; 65,000 compounds, 1.5% hits; CHO-K1 Gal4-RORA LBD luciferase reporter, luminescence; percent increase over mock-subtracted basal signal; activation, % at 10 µM; AID 560;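 active = activation above the mean of all tested compounds plus 3 SD, cut at about 49% in these data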;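 note: 0% = DMSO-treated RORA cells and 100% = added signal equal to DMSO minus mock-transfected cells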
M1 antagonist = M1 muscarinic receptor (rat) antagonism. B-score at 10 µM. 64,000 compounds, 3.4% hits. CHO-M1 cells, Fluo-4 calcium, ACh EC80 antagonist mode; active compounds read low. P08482;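 active = calcium fluorescence response, raw or row-and-column corrected B-score, differing from the plate sample mean either way at a set confidence level, mostly lower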
Target sequence (P08482 whole entry, looked up): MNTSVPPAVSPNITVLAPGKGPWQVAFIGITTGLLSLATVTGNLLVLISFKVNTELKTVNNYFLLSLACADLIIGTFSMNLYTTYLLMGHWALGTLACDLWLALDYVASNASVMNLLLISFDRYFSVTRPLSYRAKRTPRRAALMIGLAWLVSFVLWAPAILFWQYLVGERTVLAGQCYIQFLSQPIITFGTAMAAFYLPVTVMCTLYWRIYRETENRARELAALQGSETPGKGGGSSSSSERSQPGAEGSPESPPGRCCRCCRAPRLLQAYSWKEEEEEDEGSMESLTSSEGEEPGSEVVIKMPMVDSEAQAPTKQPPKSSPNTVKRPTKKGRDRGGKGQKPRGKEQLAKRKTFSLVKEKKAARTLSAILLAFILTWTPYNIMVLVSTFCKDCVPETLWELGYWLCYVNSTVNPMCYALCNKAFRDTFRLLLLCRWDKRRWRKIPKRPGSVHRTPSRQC
SF-1 act = activates the human nuclear receptor SF-1. 65,000 compounds, 1.9% hits. Q13285. activation, % at 10 µM. CHO-K1 Gal4-SF-1 LBD luciferase reporter; % increase over DMSO SF-1-specific signal. AID 522;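 active = activation above the mean activation of all tested compounds plus 3 SD, cut at about 50% in these data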
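Assay system: CHO-K1 cells co-transfected with Gal4 DBD–human SF-1 LBD, 5xGal4 luciferase reporter / Input: 4,000 cells per well / Incubation: 20 h compound exposure at 37 °C after 1 h cell settling / Detection: SteadyLite luciferase luminescence / Control set: DMSO negative control and −SF1 background wells / Replication: one test per compound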
M1 agonist = agonists of M1 muscarinic receptor; CHO-M1 cells, Fluo-4 calcium fluorescence, agonist mode; active compounds read high; B-score at 10 µM; 64,000 compounds, 3% hits; AID 626;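 active = fluorescence rise, raw or as B-score row- and column-corrected plate score, outside the 99.7% band of its plate's samples, either direction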
D1 allo mod = D1 dopamine receptor (human) allosteric modulation; B-score at 10 µM; AID 641; HEK293 D1, CRE-luciferase, dopamine EC30 potentiation; actives deviate in either direction; 58,000 compounds, 5.9% hits;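 active = luminescence count or its row- and column-corrected plate score outside the 99.7% band of the plate's sample wells, on either side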
D1 mod confirm = D1 receptor (human) allosteric modulation, confirmed; luminescence at 10 µM; shares compounds with D1 allo mod; HEK293 D1 CRE-luciferase, dopamine EC30 potentiation; active compounds read high; 2,200 compounds, 88% hits;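 active = luminescence in either of two replicates above the same-plate mean plus 3 SD of the low-dose dopamine control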
D1 ag no DA = secondary test of D1 modulators: activity without dopamine. 1,900 compounds, 0.8% hits. luminescence at 10 µM. HEK293 D1 CRE-luciferase, luminescence, no dopamine; active compounds read high. shares compounds with D1 allo mod; in the data active = luminescence above about 3900
Isoprot counter = alters isoproterenol CRE-luciferase response in HEK293 cells | shares compounds with D1 allo mod | HEK293 D1 CRE-luciferase, isoproterenol EC30 counter-screen | calls only at 10 µM | 2,200 compounds, 63% hits | AID 647;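 active = luminescence in either replicate above plate mean of wells with a partly effective reference agonist dose plus 3 SD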;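 note: isoproterenol raises cAMP through native beta-adrenoceptor Gs so signal bypasses D1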
Numbers without * were called inactive; i = inactive; . = no result shown; + = active, no number. Only some compounds are listed: those with a hit (about 11% of all), similar ones and a draw of the others.

SMILES | mHtt clearance | RORA act | M1 antagonist | SF-1 act | M1 agonist | D1 allo mod | D1 mod confirm | D1 ag no DA | Isoprot counter
CC1=CC(=C2C(=O)c3ccccc3C2=O)C=C(C)N1Cc1ccco1 | 49 | 20 | -0.78 | 18 | -0.5 | -1.3 | . | . | .
O=C(NCc1ccccn1)Nc1cccc(NC(=O)NCc2ccccn2)c1 | . | 28 | . | 20 | . | 0.32 | . | . | .
CCOC(=O)C1CCC2(CC1)C(C#N)=C(N)Oc1n[nH]c(C)c12 (configuration not stated) | -7 | . | . | . | . | . | . | . | .
CCOC(=O)N1CCC(Nc2c(N3CCN(c4cc(Cl)ccc4C)CC3)c(=O)c2=O)CC1 | 2 | 13 | -0.6 | 6 | -0.99 | -1.4 | . | . | .
CCOC(=O)CSc1nc2c(sc(=S)n2Cc2ccco2)c(=O)n1-c1ccccc1 | . | -5 | -0.54 | 10 | 1.2 | 4.5* | 8252* | 1608 | i
C#CCNc1nc(CC)nc2c1nnn2Cc1ccccc1F | -18 | 13 | -1 | 9 | -0.12 | 5.9* | 15288* | 1616 | +
CCN(CC)c1nc(C#N)nc(N(CC)CC)n1 | . | -8 | 0.43 | 1 | 0.22 | 14* | 15976* | 1596 | +
CCC(=O)N1CCc2cc(OC)c(OC)cc2C1COc1ccc(C(=O)OC)cc1 (configuration not stated) | . | 2 | -0.006 | 24 | 0.48 | 15* | 20996* | 3492 | +
COC(=O)c1ccc(OC)c(CSc2nnc(COc3ccc(OC)cc3)o2)c1 | . | -8 | -0.27 | -8 | 0.23 | 6.4* | 5284 | 1456 | i
O=c1[nH]c2cc3c(cc2cc1C(c1nnnn1C1CCCC1)N1CCSCC1)OCCO3 (configuration not stated) | 34 | 12 | 0.5 | 3 | -2.6 | 6.9* | 10448* | 1784 | i
CCC(=O)N1CCc2cc(S(=O)(=O)N3CCN(c4ccccn4)CC3)ccc21 | . | 9 | -0.65 | -10 | -0.41 | 2.7* | 13196* | 1512 | +
COCCN1C(=O)C(=O)/C(=C(/O)c2cccc(S(=O)(=O)N(C)C)c2)C12C(=O)N(C)c1ccccc12 (configuration not stated) | 20 | -20 | -0.23 | 0 | 0.13 | -1.6 | . | . | .
Cc1csc(NC(=O)CSc2nnc(-c3ccco3)n2C)n1 | . | -1 | 0.29 | 9 | 0.0057 | 0.0065 | . | . | .
NC(=O)CSc1nnc(-c2cccs2)n1-c1ccccc1 | 1 | . | . | . | . | . | . | . | .
Cc1ccc(-c2nn(C)c(=O)c3ccccc23)cc1S(=O)(=O)NCCO | -22 | -6 | -0.64 | -3 | -1.1 | 4.1* | 6200* | 1504 | i
CCn1nc(NC(=O)c2ccco2)c2cc3ccccc3nc21 | 12 | -23 | -0.32 | 13 | -0.6 | 14* | 12332* | 1428 | +
Cn1c(N2CCN(C(=O)C34CC5CC(CC(C5)C3)C4)CC2)nc2ccccc21 | . | -3 | -0.43 | -6 | 0.28 | 0.5 | . | . | .
CCOc1c(OC)cccc1C1CC(=O)Nc2cc3c(cc21)OCCO3 (configuration not stated) | . | -5 | 0.55 | 4 | -0.96 | 0.47 | . | . | .
O=C(Nc1cccnc1)C1COc2ccccc2O1 (configuration not stated) | -52 | . | . | . | . | . | . | . | .
CCCCCNC(=O)c1ccccc1SC | 13 | . | . | . | . | . | . | . | .
N#Cc1c(-c2ccco2)cc(-c2ccccn2)nc1N | 26 | -10 | . | -2 | . | 6.5* | 12544* | 1548 | +
COc1ccc(S(=O)(=O)N(CCCN2CCOCC2)Cc2cccc3ccccc23)cc1 | -12 | . | . | . | . | . | . | . | .
CC(C)CNc1oc(-c2ccc(F)cc2)nc1C#N | 25 | -4 | -0.37 | -3 | 0.92 | 13* | 14732* | 1924 | +
Cc1c(C)c2ccc(OC3CCCCC3=O)cc2oc1=O (configuration not stated) | . | 26 | 0.29 | 17 | -0.16 | 2.5* | 6564* | 1492 | i
CCN(CC)CCNC(=O)c1ccc(CS(=O)(=O)c2ccc(Br)cc2)o1 | . | 17 | -0.29 | 6 | 1.2 | -0.053 | . | . | .
SMILES | mHtt clearance | RORA act | M1 antagonist | SF-1 act | M1 agonist | D1 allo mod | D1 mod confirm | D1 ag no DA | Isoprot counter
O=C(CCS(=O)(=O)c1ccccc1)Nc1nc2c(s1)COc1ccccc1-2 | -258 | 2 | 0.042 | -16 | -0.27 | . | . | . | .
COC(=O)c1cn(-c2ccccc2)nc1C(=O)OC | . | 27 | 0.13 | -4 | -0.42 | 18* | 20700* | 1688 | +
COC(=O)C(C)Sc1nnc(Cc2cc(=O)[nH]c(=O)[nH]2)n1-c1ccc(OC)cc1 (configuration not stated) | -22 | -10 | -0.99 | -15 | -0.7 | -0.043 | . | . | .
Cn1cccc1C1NC(=O)c2c(sc3c2CCC(C(C)(C)C)C3)N1 (configuration not stated) | -153 | -8 | 0.64 | 5 | -3.1 | 3* | 7568* | 1776 | i
CCOC(=O)Cc1[nH]nc2c1C(c1cccc(OC)c1OC)C(C#N)=C(N)O2 (configuration not stated) | . | 2 | 0.88 | 9 | -0.00046 | 6.3* | 7976* | 1640 | i
O=C(c1ccc2c(c1)OCO2)N1CCN(c2ccccc2)CC1 | 30 | -22 | 0.024 | -22 | -0.15 | 0.16 | . | . | .
COc1ccccc1-c1nnc(SCC(=O)N2CCC(C)CC2)o1 | -16 | -14 | . | -1 | . | 3.1* | 5288 | . | i
CCCn1c(=O)c(C(=O)NCc2cccnc2)c(O)c2ccccc21 | . | -6 | 0.14 | 7 | 1.8 | 8.4* | 15012* | 1692 | +
Fc1cccc(-n2c(-c3ccco3)nc3nc4ccccc4nc32)c1 | -14 | -1 | 0.087 | 10 | -0.43 | 9.2* | 16260* | 1552 | +
O=C(O)CCc1nc(-c2ccccc2)no1 | -42 | -12 | 0.42 | 12 | -0.98 | -0.78 | . | . | .
O=C1CSC(=Nc2cc(Cl)ccc2Cl)N1 | 16 | -6 | 0.94 | -4 | 0.43 | 0.035 | . | . | .
Cc1cc(-c2nc3ncccc3o2)ccc1NC(=O)CC(C)C | -16 | 27 | -1 | 8 | -0.51 | -0.14 | . | . | .
CC(C)c1cc(N2CCN(C(=O)c3ccco3)CC2)n2c(nc3ccccc32)c1C#N | . | -9 | -0.88 | -21 | 2.1 | 6* | 8868* | . | +
FC(F)(F)c1cc(-c2ccco2)nc(NCc2ccco2)n1 | -26 | 13 | 0.76 | 6 | -1.2 | 15* | 10384* | 1612 | +
Cn1c(=O)cc(OCC(=O)Nc2ccccn2)c2ccccc21 | -50 | -10 | -0.77 | -4 | 0.65 | -0.096 | . | . | .
COC(=O)c1c(N)c(C#N)c2n1CCCCC2 | . | -17 | -0.012 | -1 | 0.17 | 3.8* | 7512* | . | i
C/C(=N\n1nnnc1Nc1ccccc1)c1ccc(N)cc1 | . | 30 | 0.27 | -2 | 0.17 | -0.81 | . | . | .
